Test: Toxicity liver stage against HepG2, at 10uM
Format: cell-based
Set-up: test concentration 10 uM, cell line HepG2-A16-CD81EGFP
Conditions: human, HepG2-A16-CD81EGFP cells; read-out: INHIBITION
Outline: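 Uninfected HepG2-A16-CD81EGFP cells, 3 × 10^3 per well, 1536-well, plated on prespotted compound at 10 μM final, parasite-free screening media added to match infected plates; puromycin 10 μM positive, DMSO 0.5% negative; run in parallel with 48 h PbLuc assay at 37 °C, 5% CO2; viability by CellTiter-Glo luminescence, normalized to controls.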

| SMILES | cytotoxicity at 10 µM [%] |
| --- | --- |
| CCC1(CC)Cc2ccccc2-c2nc(NCCO)[nH]c(=O)c21 | -7.17 |
| CCN1CCN(Cc2coc(-c3cccc(F)c3)n2)CC1 | -7.75 |
| CC(C)(C)CN1CCOC[C@H]1c1nc(-c2cccc(F)c2)c[nH]1 | -3.79 |
| Cn1nc(-c2ccc(Cl)cc2)c(Br)c1C(=O)O | -46.8 |
| CC(=O)Nc1ccc(OCc2noc(C(=O)N3CCCCCC3)n2)cc1 | -23 |
| Cc1ccc(NC(=O)Cn2ncc(SCC(N)=O)c(Cl)c2=O)c(F)c1 | -7.21 |
| O=C(Nc1nc2c(s1)CN(S(=O)(=O)C1CC1)CC2)Nc1ccccc1F | -1.34 |
| O=C(NCCn1ccc(-c2ccncc2)n1)c1ccc2c(c1)OCO2 | 6.03 |
| O=C1[C@H]2CN(c3ncccn3)C[C@H]2CN1CC1CC1 | 4.41 |
| O=C(O)c1nnn(-c2cccc(C(F)(F)F)c2)c1-c1ccncc1 | 4.76 |
| c1ccc(N2CCC(c3ccncc3)CC2)cc1 | 8.45 |
| CN1CCCC(c2cccc(-c3cccc(Cl)c3)n2)C1 (centres undefined) | -9.58 |
| CC(C)(C)n1nnnc1CN(CCc1ccccc1)Cc1ccccc1 | 4.91 |
| Cc1c[nH]nc1C1CCN(C(=O)C2CCCC2)C1 (centres undefined) | 0.631 |
| Cc1cccc(Nc2cccc(C3CCCN(Cc4ncc[nH]4)C3)n2)n1 (centres undefined) | -24.1 |
| Cc1ccc(S(=O)(=O)N2C[C@H]3C[C@H](NC(=O)c4cc[nH]n4)[C@H]3C2)cc1 | 81.4 |
| O=C(Cc1ccc2c(c1)CCCC2)N[C@@H]1CC[C@@H](n2ccnc2)[C@@H]1O | -5.69 |
| CN(CC(=O)NCC(F)(F)F)C(=O)c1ccc(C(=O)OC(C)(C)C)cc1 | 0.68 |
| CCCN1CCN(C(=O)c2cccnc2)CC1 | -48.5 |
| CNC(=O)Cc1ccc(NC(=O)NCc2ncc(C)s2)cc1 | 7.34 |
| CC(Cn1cncn1)NC(=O)NCC(C)(C)c1ccc(F)cc1 (centres undefined) | 13.6 |
| Cc1csc(C2(NC(=O)NCCN3CCOCC3)CCCC2)n1 | -3.55 |

| SMILES | cytotoxicity at 10 µM [%] |
| --- | --- |
| CCCc1ncc(C(=O)N2CCOc3ncccc32)s1 | 11.6 |
| Cn1cccc1C(=O)NC1CCN(c2ccc(OC(F)(F)F)cc2)CC1 | 4.87 |
| COCCNc1ccccc1CNC(=O)NCc1ccc(C)s1 | 4.38 |
| CCc1ccc(C2CCCCCN2C(=O)CNC(=O)C2CC2)o1 (centres undefined) | -7.25 |
| Cc1c(NCc2ccccc2C#N)cccc1S(=O)(=O)NC1CC1 | 30.4 |
| O=C(CCn1ccc2ccccc21)N1CCN(Cc2cccnc2)CC1 | 0.951 |
| COc1ccc(CCN(C)CCS(=O)(=O)c2ccc(Cl)cc2)cc1OC | 35.4 |
| CCc1ccc(C2COCCN2C(=O)Nc2ccc(C#N)cc2)o1 (centres undefined) | -0.0554 |
| COc1ccc(-n2cnnc2SCC(=O)NC(C)C)cn1 | 14 |
| Cc1ccc(N2CCCC(NCCS(C)(=O)=O)C2)nn1 (centres undefined) | -5.26 |
| O=C(COc1cccc2c1CCC2=O)NCCc1cccs1 | 0.79 |
| Fc1ccc(CNCCn2cccn2)c(Cl)c1 | -1.26 |
| Cc1nc(C)c(C(=O)NCCOc2ccc(C(F)(F)F)cn2)o1 | 2.42 |
| Cc1ccsc1CNC(=O)Nc1ccn(CCN2CCOCC2)n1 | 8.28 |
| CC(C)CC(Cc1cccc(Br)c1)C(=O)O (centres undefined) | 13.8 |
| Cc1cc(N(C)CCOc2ccccc2F)nc(N)n1 | 20.1 |
| COc1cccc(N2CCC(CNc3cc(C)nc4ncnn34)C2)c1 (centres undefined) | 59.7 |
| CCCN(CCc1ccccn1)C(=O)CCc1cnn(C)c1 | -2.84 |
| CC(=O)N1CCN(C2CCc3ccccc32)CC1 (centres undefined) | -44.7 |
| Cc1ccc(CN(C)C(=O)c2cnsn2)cc1 | -16.4 |
| O=C(CCc1ccco1)NS(=O)(=O)Cc1ccon1 | 9.99 |
| Cc1cc(Br)cnc1NCCN1CCC(N(C)C)CC1 | -10.6 |

| SMILES | cytotoxicity at 10 µM [%] |
| --- | --- |
| CCOCC(=O)N1C[C@@H]2COC[C@]2(c2nc(C)no2)C1 | -90.9 |
| COc1cc(N2C[C@@H]3COC[C@@H](Cc4nc(C)no4)[C@@H]3C2)ncn1 | -105 |
| O=C(c1cscn1)N1C[C@H]2CCC[C@@]2(COCc2ccccn2)C1 | -103 |
| CNC(=O)N1CC[C@@H]2CN(Cc3cccc(OC)c3)S(=O)(=O)[C@@H]2CC1 | -108 |
| O=C(c1ccoc1)N1CCc2c(COCC3CC3)cncc2C1 | -76.9 |
| c1cc(CN2CCOCC3(CCNCC3)C2)ccn1 | -71 |
| COCCC(=O)N1CC[C@H]2O[C@@H](C)C[C@H]2C1 | -72.4 |
| O=C(NC1CCC1)C1=NOC2(CCN(Cc3ccc(F)cc3)C2)C1 (centres undefined) | -67.7 |
| CCO[C@@H]1CO[C@@]2(CCCN(S(=O)(=O)c3ccccc3)C2)C1 | -77.2 |
| CSc1ncccc1C(=O)N1CCCC1c1ccc(C(=O)N(C)C)s1 (centres undefined) | 6.45 |
| COc1cc(C(=O)NCc2cc(N3CCOCC3)ncn2)ccn1 | -10.8 |
| Cn1ncc(N2CCC(CNC3CC(c4ccccc4)C3)CC2)cc1=O (centres undefined) | -2.15 |
| Cn1nnnc1SCCNC1CCN(c2ccc3c(c2)OCO3)CC1 | 3.07 |
| CCc1cc(CN2CCCCC2c2ccc(F)cc2)on1 (centres undefined) | -2.45 |
| Cc1cc(CC(C)Nc2ncc(C)c(N(C)C)n2)[nH]n1 (centres undefined) | -7.85 |
| CC(C)N(C)S(=O)(=O)c1ccc2c(c1)CCN(C(=O)c1cscn1)C2 | 8.48 |
| CC(C)c1nc(CN(C)C(=O)c2ccc(CN3CCCCC3)cc2)cs1 | -6.1 |
| CCCN1CCN(S(=O)(=O)c2ccccc2OC)[C@H]2CS(=O)(=O)C[C@H]21 | -3.56 |
| COc1cccc(CC(=O)N2CCc3ncnc(NCCO)c3CC2)c1 | -4.12 |
| C=C(C)COc1cccc(C(=O)N2CCC(O)(c3ccccc3)CC2)c1 | -44.9 |
| CCCn1nc(C)c(CN2CC3(CCOC3)CCC2=O)c1C (centres undefined) | 4.28 |
| CN1CCC(Cc2nc(-c3ccnn3C)n(Cc3ccccc3)n2)CC1 | 44.1 |

| SMILES | cytotoxicity at 10 µM [%] |
| --- | --- |
| c1cc(CN2CCC(c3nnc4n3CCCCC4)CC2)c2nonc2c1 | -1.08 |
| CC(C)c1nccn1C(C)C(=O)N1CCN(c2ccccc2Cl)CC1 (centres undefined) | 3.54 |
| CC(C)c1ocnc1C(=O)NC(c1nnc2n1CCNCC2)C(C)C (centres undefined) | -9.72 |
| COc1cccc(CCC2CCCN(Cc3ncc[nH]3)C2)c1 (centres undefined) | 1.13 |
| Cc1cccc(N2CCC(N3CCC4(CN(C)C(=O)O4)C3)CC2)c1C (centres undefined) | -11.8 |
| CNC(=O)C(C)(C)NC(=O)c1cc(COc2ccccc2OC)[nH]n1 | 1.6 |
| CCc1cnc(N)nc1NCCCn1cc(Cl)cn1 | 3.5 |
| CN(Cc1ccccc1Cl)C(C(=O)O)c1ccc(F)c(CO)c1 (centres undefined) | -46.4 |
| COc1ccc(-n2cnnc2CC2CCNCC2)cc1 | -5.53 |
| CCc1csc(CNc2nc3c(s2)c(C)nn3C)n1 | -35.5 |
| CN1CCN([C@H]2CCN(C(=O)c3cc(Cl)cn3C)C[C@H]2CCCO)CC1 | 0.174 |
| O=C(NC1CC1)C1CN(c2nc3ccccc3s2)CCN1 (centres undefined) | -49.4 |
| CCN(C)S(=O)(=O)N[C@H]1CN(c2ccc(F)cn2)C[C@@H]1C(C)C | 10.8 |
| COCCN1CCC(CN(C)c2nc3c(s2)c(C)nn3C)CC1 | 0.992 |
| CCSC(C)C(=O)N1CCC(c2nn(C)c(=O)n2-c2ccccc2)CC1 (centres undefined) | 0.299 |
| COc1ncc(CN(CCN(C)C)Cc2ccc(C)s2)cn1 | -50.3 |
| C1Cc2nc(CCNc3nc(C4CC4)nc4c3CCNCC4)sc2C1 | -10.4 |
| COc1ccc(OCc2cc(C(=O)N3CCN[C@H](C)C3)n[nH]2)c(Cl)c1 | -11.7 |
| Cc1cc(Br)c(O)c(-c2nc(N3CCCCC3)sc2C)c1 | -7.13 |
| CC(=O)N1C[C@@H](c2ccsc2)[C@@H]2CN(Cc3cccc(Cl)c3)CC[C@@H]21 | 13.1 |
| CCOCCCn1c(NC(=O)c2cc(C)on2)nc2ccccc21 | -31.3 |
| Cc1nn(C)c(N(C)C)c1CNCCC(=O)NC1CCCC1 | -3.37 |

| SMILES | cytotoxicity at 10 µM [%] |
| --- | --- |
| CCCc1noc(CCCC(=O)N2CCCC2c2cnn(C)c2)n1 (centres undefined) | 6.32 |
| Cc1cn2c(n1)CCC(NC(=O)c1[nH]nc(C)c1Br)C2 (centres undefined) | -17.6 |
| CCN(Cc1nc2c(cnn2C)c(=O)[nH]1)c1cc(C)cc(C)c1 | -5.83 |
| COCCc1noc(CN2CCCC2Cn2nc(C)nc2C)n1 (centres undefined) | -1.39 |
| c1cnnc(N2CCCC2CNc2ncnc3ccccc23)c1 (centres undefined) | 2.33 |
| CC1(C)CC(N(Cc2cccnc2)Cc2cccnc2)CC(C)(C)N1 | 1.3 |
| CN1CCN(C(=O)Cc2ccsc2)Cc2cccnc21 | -1.16 |
| Cn1nc(C2CCCN(Cc3ccccc3)C2)c2nccnc21 (centres undefined) | -9.05 |
| CC(C)C(=O)N1CCC2(CC1)COCCN2Cc1ccc(F)cc1 | -60.9 |
| O=C(NCc1cnc2n1CCN(Cc1ccoc1)C2)c1ccno1 | -93 |
| N#Cc1ccc(N2CCCC3(CCN(c4cncnc4)C3=O)C2)nc1 (centres undefined) | -97.6 |
| COc1ccc(CN2C[C@@H]3CN(Cc4cccnc4)CCO[C@@H]3C2)cc1 | 10.3 |
| CCn1cc2c(n1)CN(Cc1cnn(C)c1)CC2COCC1CC1 (centres undefined) | -80.4 |
| Cn1ncc2c1CN(C(=O)Cc1ccccn1)CC2COCC1CC1 (centres undefined) | -73.6 |
| CN(C)c1nccc(N2CCO[C@H]3CN(Cc4ccsc4)C[C@H]32)n1 | 8.93 |
| Cc1ccc(CN2Cc3nccn3CC(CN(C)C)C2)s1 (centres undefined) | -82.4 |
| CN(C)CCNC(=O)c1cc(-c2cnc(N3CCCC3)nc2)cn1C | 15.7 |
| c1cncc(N2CCCC3(CN(Cc4cccs4)CCO3)C2)c1 (centres undefined) | 11.5 |
| CC(C)COC1CC2(CCN(C(=O)Cc3ccccn3)CC2)C1 | -113 |
| CCC1=NN2C(=N)C(=Cc3cccn3-c3ccc(Br)cc3)C(=O)N=C2S1 | -7.83 |
| O=C(Nc1cccnc1)[C@H]1C[C@H]2CN(Cc3ccc(F)cc3)C[C@@H]1O2 | -82.9 |

Reference: ChEMBL document CHEMBL4513216, “Probing the Open Global Health Chemical Diversity Library for Multistage-Active Starting Points for Next-Generation Antimalarials” (ACS Infect Dis, 2020)
